# Calls of active or inactive are those of the source. The rule behind the calls is not given here. Numbered stars: 1 amine (or outer) side, 2 acyl side, 3 side chain; on linkers, the order of the positions; unused ones are H or OH. Square brackets hold non-standard residues; d marks the D form. Peptide text beside a SMILES is read from it. * marks the point of attachment. X1 = O=C(CCOC[C@H]1O[C@@H](OCCCN[*:1])[C@H](O)[C@@H](O)[C@@H]1O)[*:2]; X2 = O=C(CCOC[C@H]1O[C@@H](OCCN[*:1])[C@H](O)[C@@H](O)[C@@H]1O)[*:2]; X3 = O=C(CCOC[C@H]1O[C@H](OCCCN[*:1])[C@H](O)[C@@H](O)[C@@H]1O)[*:2]; X4 = O=C(CCOC[C@H]1O[C@H](OCCN[*:1])[C@H](O)[C@@H](O)[C@@H]1O)[*:2]; Boc = CC(C)(C)OC(=O)*
# What was measured:
# [1] = Inhibition of amyloid beta (1 to 40) fibril formation assessed as fold increase in lag time for aggregate formation at 1:1 protein to compound ratio by thioflavin T fluorescence assay relative to untreated control
# In short: (§1)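 HFIP-pretreated synthetic Aβ1-40 (DMSO stock) was used at 20 μM with compound at 1:1 or 1:0.1 peptide:compound ratios. The mixture contained 10 μM ThT in 10 mM Tris/HCl, 100 mM NaCl, pH 7.4, with 2.5% DMSO final. Fluorescence (ex 440, em 485 nm) was followed over time on aliquots, 2–6 runs on different days. Lag extension was taken as t(+compound)/t(alone), and plateau reduction as a percent decrease versus peptide alone.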
# [2] = Inhibition of amyloid beta (1 to 40) fibril formation at 1:1 protein to compound ratio by thioflavin T fluorescence assay relative to untreated control; conditions: concentration not given here; in short: as §1
# [3] = Inhibition of amyloid beta (1 to 40) fibril formation assessed as lag time for aggregate formation at 1:0.1 protein to compound ratio by thioflavin T fluorescence assay relative to untreated control; in short: as §1
# [4] = Inhibition of amyloid beta (1 to 40) fibril formation assessed as lag time for aggregate formation at 1:1 protein to compound ratio by thioflavin T fluorescence assay relative to untreated control; in short: as §1
# [5] = biological target: T1, Islet amyloid polypeptide (Homo sapiens) (UniProt P10997); experiment: Inhibition of IAPP fibril formation assessed as fold increase in lag time for aggregate formation at 1:10 protein to compound ratio by thioflavin T fluorescence assay relative to untreated control
# T1 sequence (whole entry): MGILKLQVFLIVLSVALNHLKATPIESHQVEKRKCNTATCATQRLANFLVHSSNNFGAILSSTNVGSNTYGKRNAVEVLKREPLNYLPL
# In short: (§2)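 IAPP was made synthetic with an amidated C-terminus, pretreated with HFIP, and taken up in DMSO. It was used at 5 μM with 10 μM ThT in 10 mM Tris/HCl, 100 mM NaCl, pH 7.4, with 2.5% DMSO final. Compound was added at a 1:10 peptide:compound ratio. Fluorescence was read over time (ex 440, em 485 nm), 2–6 runs on different days. Lag extension was calculated as t(+compound)/t(alone). Plateau reduction was (F − F+compound)/F × 100%.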
# [6] = biological target: T1, Islet amyloid polypeptide (Homo sapiens); experiment: Inhibition of IAPP fibril formation assessed as inhibition of aggregate formation at 1:10 protein to compound ratio by thioflavin T fluorescence assay relative to untreated control; conditions: concentration not given here; in short: as §2
# [7] = Inhibition of amyloid beta (1 to 40) fibril formation assessed as appearance of spherical aggregates at 1:1 protein to compound ratio after 1 to 2 days by transmission electron microscopy analysis
# In short: (§3)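 Aβ1-40 and compound were incubated at a 1:1 ratio in 10 mM Tris·HCl, 100 mM NaCl, pH 7.4, under the ThT assay conditions. Aliquots were taken after 1 day, 2 days and 2 weeks. They were adsorbed onto carbon-coated grids for 2 min, negatively stained, and imaged by TEM.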
# [8] = Inhibition of amyloid beta (1 to 40) fibril formation assessed as appearance of spherical aggregates at 1:1 protein to compound ratio after 2 weeks by transmission electron microscopy analysis; in short: as §3
# [9] = Inhibition of amyloid beta (1 to 40) fibril formation assessed as appearance of spherical aggregates at 1:01 protein to compound ratio after 1 to 2 days by transmission electron microscopy analysis
# [10] = Inhibition of amyloid beta (1 to 40) fibril formation assessed as appearance of spherical aggregates at 1:01 protein to compound ratio after 2 weeks by transmission electron microscopy analysis
# [11] = biological target: T1, Islet amyloid polypeptide (Homo sapiens); experiment: Inhibition of IAPP fibril formation at 1:10 protein to compound ratio after 3 hrs by transmission electron microscopy analysis
# In short: (§4)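 IAPP and compound (1:10) were incubated under the ThT assay conditions: 10 mM Tris·HCl, 100 mM NaCl, pH 7.4. Aliquots were taken at 3 h and 24 h, adsorbed onto carbon-coated copper grids for 2 min, negatively stained, and imaged by transmission electron microscopy.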
# [12] = biological target: T1, Islet amyloid polypeptide (Homo sapiens); experiment: Inhibition of IAPP fibril formation at 1:10 protein to compound ratio after 24 hrs by transmission electron microscopy analysis; in short: as §4
# [13] = Binding affinity to amyloid beta (1 to 40) assessed as negative chemical shift at 1 mM by 2D NOESY spectroscopy analysis
# In short: (§5)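 Synthetic C-terminally amidated Aβ1-40 was studied by NMR in 50 mM sodium phosphate, 150 mM NaCl, pH 7.0, with 10% D2O. 2D NOESY spectra were recorded with a 0.2 s mixing time.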
# [14] = Binding affinity to amyloid beta (1 to 40) at 1 mM by STD-NMR spectroscopy
# In short: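 1D saturation transfer difference NMR was run in 50 mM sodium phosphate, 150 mM NaCl, pH 7.0, 10% D2O. Compound was at 1 mM and Aβ1-40 at 0.25 mM. Saturation used a cascade of Gaussian selective pulses (50 ms each, B1 0.16 kHz) lasting 2 s in total, applied alternately at -1 and +30 ppm. Compound-alone spectra served as control.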
# [15] = Binding affinity to amyloid beta (1 to 40) at 1:20 protein to compound ratio up to 1 hr by STD-NMR spectroscopy
# In short: (§6)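 STD-NMR used diluted Aβ1-40 (30 μM) at a 1:20 peptide:compound ratio, followed over time. Buffer was 50 mM sodium phosphate, 150 mM NaCl, pH 7.0, 10% D2O. A cascade of Gaussian selective pulses (50 ms, B1 0.16 kHz, 2 s total) was applied alternately at -1 and +30 ppm.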
# [16] = Binding affinity to amyloid beta (1 to 40) at 1:20 protein to compound ratio after 2 weeks by STD-NMR spectroscopy; in short: as §6
# [17] = Solubility of compound in water; type: physicochemical; conditions: buffer
# [18] = Binding affinity to amyloid beta (1 to 40) assessed as negative chemical shift by NMR spectroscopy analysis; in short: as §5
Structure (SMILES),fold change (FC) [1],inhibition [2],TIME [3],TIME [4],fold change (FC) [5],inhibition [6],inhibition [7],inhibition [8],inhibition [9],inhibition [10],inhibition [11],inhibition [12],Activity [13],Activity [14],Activity [15],Activity [16],solubility [17],Activity [18]
COC(=O)[C@H](CC(C)C)NC(=O)[C@@H](NC(=O)CCOC[C@H]1O[C@@H](OCCCNC(=O)[C@@H](NC(=O)[C@H](C)NC(=O)OC(C)(C)C)C(C)C)[C@H](O)[C@@H](O)[C@@H]1O)C(C)C (Boc-AV[X1]VL-OMe),3,52%,26 h,41 h,1,5%,Active,Active,Active,inactive,inactive,inactive,Active,Active,inactive,Active,soluble,inactive
COC(=O)[C@H](CC(C)C)NC(=O)[C@@H](NC(=O)CCOC[C@H]1O[C@@H](OCCNC(=O)[C@@H](NC(=O)[C@H](C)NC(=O)OC(C)(C)C)C(C)C)[C@H](O)[C@@H](O)[C@@H]1O)C(C)C (Boc-AV[X2]VL-OMe),3.4,40%,–,–,1,1%,–,–,–,–,–,–,–,–,–,–,soluble,–
COC(=O)[C@H](CC(C)C)NC(=O)[C@@H](NC(=O)CCOC[C@H]1O[C@H](OCCCNC(=O)[C@@H](NC(=O)[C@H](C)NC(=O)OC(C)(C)C)C(C)C)[C@H](O)[C@@H](O)[C@@H]1O)C(C)C (Boc-AV[X3]VL-OMe),3.4,60%,–,–,1,9%,–,–,–,–,–,–,–,–,–,–,soluble,–
COC(=O)[C@H](CC(C)C)NC(=O)[C@@H](NC(=O)CCOC[C@H]1O[C@H](OCCNC(=O)[C@@H](NC(=O)[C@H](C)NC(=O)OC(C)(C)C)C(C)C)[C@H](O)[C@@H](O)[C@@H]1O)C(C)C (Boc-AV[X4]VL-OMe),3.4,22%,–,–,–,–,–,–,–,–,–,–,–,–,–,–,soluble,–

# Reference: ChEMBL document CHEMBL1914311, “Sugar-based peptidomimetics inhibit amyloid β-peptide aggregation” (Eur J Med Chem, 2011)
